The results in this text go back to ChEMBL document CHEMBL5678805, “Intermittent administration of MEK inhibitor GDC-0973 plus PI3K inhibitor GDC-0941 triggers robust apoptosis and tumor growth inhibition” (Cancer Res, 2012).

The structures appear in SMILES notation. Calls of active or inactive are those of the source. No cut-off for these calls is given here. Where only a bound is given, the exact number is not on record here.

The target in experiment [1] is Protein kinase C alpha type (Homo sapiens, UniProt P17252). In words: Inhibition of PKC alpha (unknown origin).
Another experiment has as its system HCT-116. Put plainly: Antitumor activity against human HCT-116 cells harboring KRAS G13D/PIK3CA […]/CTNNB1 S45del/CDKN2A G23fs mutant xenografted in mouse assessed as tumor growth inhibition at 2.5 mg/kg, po. Format: functional. The following applies: read-out: TGI. The essentials:
(§1)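 Single-agent dose ranging in human tumor xenograft mice at 2.5, 5 or 10 mg/kg oral. Tumor volume was measured by caliper as (L×W×W)/2. %TGI = 100×[1 − AUC(treatment/d)/AUC(vehicle/d)] from the fitted growth curve per dose group, relative to vehicle.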

Another experiment concerns the target Ephrin type-A receptor 2 (Homo sapiens, UniProt P29317). Put plainly: Inhibition of EphA2 (unknown origin).
In experiment [2] the target is Serine/threonine-protein kinase PAK 2 (Homo sapiens, UniProt Q13177). In words: Inhibition of PAK2 (unknown origin).
For a further experiment, the system named is DU-145. Put plainly: Antitumor activity against human DU-145 cells harboring KRAS G12V/LKB1 K178/TP53 P223L/V274F/CDKN2A/MLH1/SMARCA4/ NF1 P2472H/RB1K715 mutant xenografted in mouse assessed as tumor growth inhibition at 10 mg/kg, po. The following applies: read-out: TGI. Format: functional. An outline of the steps:
as §1
(In general: In xenograft studies the graft and the host belong to different species.)

The subject of experiment [3] is NCI-H69. Put plainly: Antitumor activity against human NCI-H69 cells harboring RBI E748/PK3CA G106_R108/TP53 E171 mutant xenografted in mouse assessed as tumor growth inhibition at 10 mg/kg, po. Format: functional. The settings on record: read-out: TGI. The essentials:
(§2)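 Human tumor xenografts in mice were dosed orally at the indicated mg/kg. Tumor volume was measured with calipers as (L×W×W)/2. %TGI = 100 × [1 − (AUC treatment/d)/(AUC vehicle/d)], using the area under the fitted tumor-growth curve per day for each dose group relative to vehicle.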

For another experiment, the system named is SK-OV-3. Put plainly: Antitumor activity against human SK-OV-3 cells harboring FBXW7 R505L and CDKN2A mutant xenografted in mouse assessed as tumor growth inhibition at 2.5 mg/kg, po. Format: functional. The settings on record: read-out: TGI. An outline of the steps:
as §2

Experiment [4] deals with Serine/threonine-protein kinase pim-3 (Homo sapiens, UniProt Q86V86). In words: Inhibition of PIM3 (unknown origin).
Experiment [5] can be described thus: Antitumor activity against human A375.X1 cells harboring BRAF V600E/CDKN2A E61 mutant xenografted in mouse assessed as tumor growth inhibition at 2.5 mg/kg, po. Format: functional. The settings on record: A375.X1, read-out: TGI. The essentials: as §1
For experiment [6], the system named is NCI-H69. Put plainly: Antitumor activity against human NCI-H69 cells harboring RBI E748/PK3CA G106_R108/TP53 E171 mutant xenografted in mouse assessed as tumor growth inhibition at 5 mg/kg, po. Format: functional. The following applies: read-out: TGI. The essentials: as §2
The next experiment concerns A549. Put plainly: Antitumor activity against human A549 cells harboring KRAS G12S/LKB1Q37/SMARCA4 Q729/CDKN2A mutant xenografted in mouse assessed as tumor growth inhibition at 5 mg/kg, po. Format: functional. The following applies: read-out: TGI. An outline of the steps: as §1
In experiment [7] the test system is NCI-H2122. Put plainly: Antitumor activity against human NCI-H2122 cells xenografted in mouse assessed as reduction in ERK phosphorylation at 1 to 10 mg/kg, po administered for 3 days and measured at 8 hrs by Western blot analysis. The settings on record: time 80 hrs. More on the design: scale not given: the % may be the effect or the level left. Format: functional. The essentials: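 NCI-H2122 xenograft mice received 3 daily oral doses of 1, 3, 5 or 10 mg/kg. Tumors were collected 2, 8 and 24 h after the last dose, pulverized on dry ice and lysed. Lysates were run on 4–12% SDS-PAGE and transferred to nitrocellulose. p-ERK1/2 and t-ERK1/2 bands were quantified on an Odyssey imager and expressed relative to vehicle-treated mice (0 h).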

In experiment [8] the test system is NCI-H2122. Put plainly: Antitumor activity against human NCI-H2122 cells xenografted in mouse assessed as tumor growth inhibition at 15 mg/kg, po administered every third day for 21 days. The format is functional. The settings on record: NCI-H2122, 504 h, time 21 day, read-out: TGI. The essentials:
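Dosing was oral, every third day (Q3D) across 21 days, with single agents or the MEK plus PI3K combination in NCI-H2122 xenograft mice. Tumor volume was calculated as (L×W×W)/2 from caliper measurements. %TGI was derived from fitted-curve AUC per day relative to vehicle, with body weight monitored.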

In experiment [9] the test system is A2058. In words: Antitumor activity against human A2058 cells harboring BRAF V600E/PTEN deletion mutant xenografted in mouse assessed as increase in Bims level at 15 mg/kg, po administered every third day for 21 days and measured after 8 hrs post dose in presence of 4-(2-(1H-indazol-4-yl)-6-((4-(methylsulfonyl)piperazin-1-yl)methyl)thieno[3,2-d]pyrimidin-4-yl)morpholine by Western blot analysis. The format is functional, organism-based. The settings on record: time 512.0 hrs.

The test system of a further experiment is 888-mel. In words: Induction of apoptosis in human 888-mel cells assessed as increase in cleaved PARP level preincubated with compound for 24 hrs followed by compound washout and measured after 2 hrs in presence of 4-(2-(1H-indazol-4-yl)-6-((4-(methylsulfonyl)piperazin-1-yl)methyl)thieno[3,2-d]pyrimidin-4-yl)morpholine by immunoblotting analysis. The format is functional, cell-based. The essentials: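 The medium was then exchanged to remove compound. Lysates were prepared 2 and 24 h after washout and immunoblotted for cleaved PARP, p-AKT and p-ERK using HRP secondary antibody and ECL.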

In another experiment the test system is A-375. Put plainly: Antitumor activity against human A-375 cells harboring BRAF V600E/CDKN2A E61 mutant xenografted in mouse assessed as tumor growth inhibition at 10 mg/kg, po. Format: functional. The following applies: A-375, read-out: TGI. The essentials: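 Mice carrying human tumor xenografts dosed orally once daily for 21 consecutive days. Tumor volume measured by calipers as (L×W×W)/2. %TGI = 100×[1 − AUC(treatment/day)/AUC(vehicle/day)], using the area under the fitted growth curve relative to vehicle.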

In experiment [10] the target is Serine/threonine-protein kinase B-raf (Homo sapiens, UniProt P15056, V600E). In words: Inhibition of B-RAF V600E (unknown origin).
Experiment [11] addresses RAC-alpha serine/threonine-protein kinase (Homo sapiens, UniProt P31749). Put plainly: Inhibition of Akt1 (unknown origin).
The target in experiment [12] is Dual specificity mitogen-activated protein kinase kinase 6 (Homo sapiens, UniProt P52564). Put plainly: Inhibition of MKK6 (unknown origin).
The target in another experiment is Aurora kinase A (Homo sapiens, UniProt O14965). Put plainly: Inhibition of AuroraA (unknown origin).
Experiment [13] addresses Fibroblast growth factor receptor 3 (Homo sapiens, UniProt P22607). Put plainly: Inhibition of FGFR3 (unknown origin).
Experiment [14] addresses Serine/threonine-protein kinase Chk2 (Homo sapiens, UniProt O96017). In words: Inhibition of CHK2 (unknown origin).
Experiment [15] relates to A2058. Put plainly: Antitumor activity against human A2058 cells xenografted in mouse assessed as tumor growth inhibition at 15 mg/kg, po administered every third day for 21 days. Format: functional. The following applies: A2058, 504 h, time 21 day, read-out: TGI. An outline of the steps:
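Human tumor xenografts in mice. Drugs given orally, as single agents or combined with the PI3K inhibitor. Schedules were daily (QD) or every third day (Q3D) over 21 days. Tumor volume was measured by caliper as (L×W×W)/2. %TGI = 100×[1 − AUC(treatment/d)/AUC(vehicle/d)] from fitted growth curves, with group means. Tumor lysates were immunoblotted for pS6.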

Chain of RAC-alpha serine/threonine-protein kinase (P31749 whole entry): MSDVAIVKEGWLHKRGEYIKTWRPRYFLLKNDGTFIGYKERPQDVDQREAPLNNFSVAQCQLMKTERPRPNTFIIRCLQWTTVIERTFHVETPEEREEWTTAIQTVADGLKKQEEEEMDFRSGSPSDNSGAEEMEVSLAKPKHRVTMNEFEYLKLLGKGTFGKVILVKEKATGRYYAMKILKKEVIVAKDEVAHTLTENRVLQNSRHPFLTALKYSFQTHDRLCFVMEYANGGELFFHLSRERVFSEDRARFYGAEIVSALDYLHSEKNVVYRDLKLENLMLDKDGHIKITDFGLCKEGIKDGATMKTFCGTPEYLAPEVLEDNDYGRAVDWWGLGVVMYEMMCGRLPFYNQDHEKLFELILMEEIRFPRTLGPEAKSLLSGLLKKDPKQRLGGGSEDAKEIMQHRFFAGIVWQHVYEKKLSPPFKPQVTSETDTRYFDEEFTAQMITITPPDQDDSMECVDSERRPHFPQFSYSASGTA
Chain of Dual specificity mitogen-activated protein kinase kinase 6 (P52564 whole entry): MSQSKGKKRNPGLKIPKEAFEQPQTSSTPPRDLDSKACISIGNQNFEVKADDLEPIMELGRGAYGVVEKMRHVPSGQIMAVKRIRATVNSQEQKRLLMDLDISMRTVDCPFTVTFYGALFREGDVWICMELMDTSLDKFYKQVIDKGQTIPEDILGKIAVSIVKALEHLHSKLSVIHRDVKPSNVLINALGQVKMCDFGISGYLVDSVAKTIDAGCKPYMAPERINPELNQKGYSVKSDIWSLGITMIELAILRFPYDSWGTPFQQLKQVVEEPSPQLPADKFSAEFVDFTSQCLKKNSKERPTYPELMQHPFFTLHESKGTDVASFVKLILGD
Chain of Ephrin type-A receptor 2 (P29317 whole entry): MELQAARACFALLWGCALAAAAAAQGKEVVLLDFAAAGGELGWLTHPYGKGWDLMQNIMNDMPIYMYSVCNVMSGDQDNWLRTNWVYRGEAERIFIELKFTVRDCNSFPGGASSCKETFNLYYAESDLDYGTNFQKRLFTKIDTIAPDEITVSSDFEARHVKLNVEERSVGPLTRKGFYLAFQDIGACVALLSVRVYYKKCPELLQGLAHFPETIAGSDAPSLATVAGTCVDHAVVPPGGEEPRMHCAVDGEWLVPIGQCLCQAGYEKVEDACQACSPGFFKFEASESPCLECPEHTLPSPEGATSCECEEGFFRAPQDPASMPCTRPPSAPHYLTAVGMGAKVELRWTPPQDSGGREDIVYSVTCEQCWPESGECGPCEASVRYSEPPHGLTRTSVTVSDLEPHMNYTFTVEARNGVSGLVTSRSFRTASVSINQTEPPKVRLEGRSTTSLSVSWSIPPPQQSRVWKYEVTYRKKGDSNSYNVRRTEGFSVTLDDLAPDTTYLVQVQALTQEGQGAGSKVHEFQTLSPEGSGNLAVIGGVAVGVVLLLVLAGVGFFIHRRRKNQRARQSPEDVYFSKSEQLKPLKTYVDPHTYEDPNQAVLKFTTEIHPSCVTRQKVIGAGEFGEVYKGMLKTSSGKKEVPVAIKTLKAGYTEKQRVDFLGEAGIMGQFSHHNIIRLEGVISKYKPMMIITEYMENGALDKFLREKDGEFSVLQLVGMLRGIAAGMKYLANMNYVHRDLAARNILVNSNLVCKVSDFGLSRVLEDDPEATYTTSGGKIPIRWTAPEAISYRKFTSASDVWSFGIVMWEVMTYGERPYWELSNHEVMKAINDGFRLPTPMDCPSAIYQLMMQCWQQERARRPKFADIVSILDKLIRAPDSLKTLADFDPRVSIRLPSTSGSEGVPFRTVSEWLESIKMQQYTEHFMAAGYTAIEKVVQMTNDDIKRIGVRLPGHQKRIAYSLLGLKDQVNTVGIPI
Chain of Serine/threonine-protein kinase B-raf (P15056 2-766 V600E limits assumed): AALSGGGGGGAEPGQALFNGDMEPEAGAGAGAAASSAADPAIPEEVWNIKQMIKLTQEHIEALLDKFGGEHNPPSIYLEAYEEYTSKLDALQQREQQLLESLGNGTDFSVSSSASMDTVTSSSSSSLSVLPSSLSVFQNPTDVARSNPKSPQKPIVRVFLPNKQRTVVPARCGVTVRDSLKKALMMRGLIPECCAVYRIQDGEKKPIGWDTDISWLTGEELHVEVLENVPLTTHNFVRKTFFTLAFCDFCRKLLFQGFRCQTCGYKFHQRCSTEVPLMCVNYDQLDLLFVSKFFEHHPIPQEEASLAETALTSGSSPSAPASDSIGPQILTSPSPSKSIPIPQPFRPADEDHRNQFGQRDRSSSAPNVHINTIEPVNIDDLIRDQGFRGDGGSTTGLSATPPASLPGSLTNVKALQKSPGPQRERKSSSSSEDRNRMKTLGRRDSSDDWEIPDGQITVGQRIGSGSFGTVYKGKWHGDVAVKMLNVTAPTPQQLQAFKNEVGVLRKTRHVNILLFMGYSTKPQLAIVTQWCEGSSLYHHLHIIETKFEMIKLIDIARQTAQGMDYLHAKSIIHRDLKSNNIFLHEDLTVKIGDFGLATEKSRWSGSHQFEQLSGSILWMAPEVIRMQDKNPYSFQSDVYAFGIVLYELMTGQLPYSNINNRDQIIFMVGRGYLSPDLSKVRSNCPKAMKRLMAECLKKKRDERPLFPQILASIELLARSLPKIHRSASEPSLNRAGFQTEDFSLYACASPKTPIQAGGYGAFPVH
Chain of Aurora kinase A (O14965 whole entry): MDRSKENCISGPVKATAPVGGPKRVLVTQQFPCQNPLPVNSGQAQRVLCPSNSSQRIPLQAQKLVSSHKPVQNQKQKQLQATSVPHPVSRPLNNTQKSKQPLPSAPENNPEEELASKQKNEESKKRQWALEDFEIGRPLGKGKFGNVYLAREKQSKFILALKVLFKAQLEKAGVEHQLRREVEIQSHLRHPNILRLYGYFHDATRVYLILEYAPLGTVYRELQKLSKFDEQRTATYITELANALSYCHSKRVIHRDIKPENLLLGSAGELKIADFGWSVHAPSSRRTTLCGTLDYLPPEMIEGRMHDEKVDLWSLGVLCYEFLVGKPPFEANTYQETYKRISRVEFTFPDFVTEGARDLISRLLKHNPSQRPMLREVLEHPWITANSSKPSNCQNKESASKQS
Chain of Serine/threonine-protein kinase Chk2 (O96017 whole entry): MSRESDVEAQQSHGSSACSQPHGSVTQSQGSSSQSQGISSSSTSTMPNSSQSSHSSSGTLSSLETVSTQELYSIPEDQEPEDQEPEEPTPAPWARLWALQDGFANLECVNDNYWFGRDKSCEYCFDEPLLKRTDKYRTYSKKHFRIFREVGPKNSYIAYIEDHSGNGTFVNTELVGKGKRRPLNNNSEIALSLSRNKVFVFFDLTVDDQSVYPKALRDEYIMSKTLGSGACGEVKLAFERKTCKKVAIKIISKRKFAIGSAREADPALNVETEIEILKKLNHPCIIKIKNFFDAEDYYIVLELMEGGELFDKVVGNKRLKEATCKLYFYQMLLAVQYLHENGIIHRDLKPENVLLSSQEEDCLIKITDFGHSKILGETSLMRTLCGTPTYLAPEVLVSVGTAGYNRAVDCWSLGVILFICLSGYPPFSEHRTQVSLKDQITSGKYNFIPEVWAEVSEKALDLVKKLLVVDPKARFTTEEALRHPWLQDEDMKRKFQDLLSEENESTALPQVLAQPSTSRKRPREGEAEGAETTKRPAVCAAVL
Chain of Serine/threonine-protein kinase PAK 2 (Q13177 whole entry): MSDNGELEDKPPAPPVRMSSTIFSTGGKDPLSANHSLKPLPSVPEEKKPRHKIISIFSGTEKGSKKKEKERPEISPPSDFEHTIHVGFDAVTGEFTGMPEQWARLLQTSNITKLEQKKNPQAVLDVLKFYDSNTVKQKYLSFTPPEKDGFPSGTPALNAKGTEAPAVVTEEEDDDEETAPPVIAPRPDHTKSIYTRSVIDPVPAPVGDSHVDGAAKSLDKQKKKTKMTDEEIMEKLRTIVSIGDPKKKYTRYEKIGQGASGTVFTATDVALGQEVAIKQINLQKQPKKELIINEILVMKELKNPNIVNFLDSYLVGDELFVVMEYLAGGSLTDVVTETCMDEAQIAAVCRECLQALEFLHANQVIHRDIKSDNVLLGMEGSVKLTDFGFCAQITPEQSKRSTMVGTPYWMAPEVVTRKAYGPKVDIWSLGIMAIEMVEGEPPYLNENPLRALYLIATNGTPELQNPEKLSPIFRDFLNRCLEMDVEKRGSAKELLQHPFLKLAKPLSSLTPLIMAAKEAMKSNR

For `O=C(c1ccc(F)c(F)c1Nc1ccc(I)cc1F)N1CC(O)([C@@H]2CCCCN2)C1` [COBIMETINIB], the half-maximal inhibitory concentration (IC50) (in experiment [1]; against Ephrin type-A receptor 2; in [2]; in experiment [4]; in experiment [10]; in [11]) was > 10 µM in each case. For the same compound, the IC50 (in experiment [12]; on Aurora kinase A; in experiment [13]; in [14]) was > 10 µM each time. Also, the inhibition in vivo at 2.5 mg/kg with HCT-116 came to 34%; in the experiment with SK-OV-3 it was 36%; in experiment [5] it was 97.5%. Moreover, the inhibition in vivo at 10 mg/kg in the experiment with DU-145 came to 77%; with NCI-H69 [3], 38%; in the experiment on A-375, 122%. The inhibition in vivo at 5 mg/kg in the experiment on NCI-H69 [6] is 21%; in the experiment on A549 it was 51.4%. In the experiment with NCI-H2122 [7], the Activity was 83%. Further, the figures for the inhibition in vivo at 15 mg/kg with NCI-H2122 [8] and in the experiment with A2058 [15] were 71% and 41%, respectively. Moreover, in the experiment with A2058 [9], the outcome was Active. Further, in the experiment with 888-mel, the result was inactive.

One may read the IC50 as the concentration that inhibits the measured activity by half.
